CHOP UPR activ = activators of apoptotic arm of unfolded protein response (CHOP). CHO-CHOP luciferase reporter, UPR activation, luminescence; percent of tunicamycin response over DMSO baseline. activation, % at 10 µM. 330,000 tested, 0.34% active;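 active = at 10 µM dose, activation of 40% or more, normalized to positive control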
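Assay system: CHO cells with stable CHOP pathway luciferase reporter; Buffer or medium: F12 plus 10% serum; Times: 16-18 h cell attachment, then 6 h compound exposure, 37 °C; Signal: luciferase luminescence; Read-out basis: percent activation relative to tunicamycin control; Control set: tunicamycin high control, DMSO low control.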
XBP1 UPR activ = adaptive UPR (XBP1) activation; CHO-XBP1 luciferase reporter, IRE1-XBP1 UPR activation, luminescence; percent of tunicamycin response, DMSO as zero; activation, % at 20 µM; 330,000 tested, 0.33% active; AID 463104;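 active = versus positive control, 20 µM dose yields 30% or more activation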
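Test system: CHO-XBP1 luciferase reporter cells | Buffer or medium: Serum-containing F12 medium, 10% FBS | Schedule: 6 h compound exposure at 37 °C, 5% CO2 | Detection: Steady-Glo luciferase glow luminescence, 10 min after reagent addition | Read-out basis: Activation, % of tunicamycin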
Mdm2 MdmX PPI = human Mdm2/MdmX binding inhibition. inhibition, % at 8 µM. AID 485346. O15151+Q00987. SaOS-2 split-luciferase Mdm2/MdmX complementation, luminescence. 330,000 tested, 3% active;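 active = inhibition of at least 50% at 8 µM in the primary screen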
Apaf-1 inh = blocks human Apaf-1 apoptosome activity; inhibition, % at 20 µM; reconstituted apoptosome caspase-3 activity, DEVD-Rh110 fluorescence; 330,000 tested, 0.71% active; O14727; active = inhibition of at least 40% at 20 µM
Target sequence (O14727 whole entry, looked up): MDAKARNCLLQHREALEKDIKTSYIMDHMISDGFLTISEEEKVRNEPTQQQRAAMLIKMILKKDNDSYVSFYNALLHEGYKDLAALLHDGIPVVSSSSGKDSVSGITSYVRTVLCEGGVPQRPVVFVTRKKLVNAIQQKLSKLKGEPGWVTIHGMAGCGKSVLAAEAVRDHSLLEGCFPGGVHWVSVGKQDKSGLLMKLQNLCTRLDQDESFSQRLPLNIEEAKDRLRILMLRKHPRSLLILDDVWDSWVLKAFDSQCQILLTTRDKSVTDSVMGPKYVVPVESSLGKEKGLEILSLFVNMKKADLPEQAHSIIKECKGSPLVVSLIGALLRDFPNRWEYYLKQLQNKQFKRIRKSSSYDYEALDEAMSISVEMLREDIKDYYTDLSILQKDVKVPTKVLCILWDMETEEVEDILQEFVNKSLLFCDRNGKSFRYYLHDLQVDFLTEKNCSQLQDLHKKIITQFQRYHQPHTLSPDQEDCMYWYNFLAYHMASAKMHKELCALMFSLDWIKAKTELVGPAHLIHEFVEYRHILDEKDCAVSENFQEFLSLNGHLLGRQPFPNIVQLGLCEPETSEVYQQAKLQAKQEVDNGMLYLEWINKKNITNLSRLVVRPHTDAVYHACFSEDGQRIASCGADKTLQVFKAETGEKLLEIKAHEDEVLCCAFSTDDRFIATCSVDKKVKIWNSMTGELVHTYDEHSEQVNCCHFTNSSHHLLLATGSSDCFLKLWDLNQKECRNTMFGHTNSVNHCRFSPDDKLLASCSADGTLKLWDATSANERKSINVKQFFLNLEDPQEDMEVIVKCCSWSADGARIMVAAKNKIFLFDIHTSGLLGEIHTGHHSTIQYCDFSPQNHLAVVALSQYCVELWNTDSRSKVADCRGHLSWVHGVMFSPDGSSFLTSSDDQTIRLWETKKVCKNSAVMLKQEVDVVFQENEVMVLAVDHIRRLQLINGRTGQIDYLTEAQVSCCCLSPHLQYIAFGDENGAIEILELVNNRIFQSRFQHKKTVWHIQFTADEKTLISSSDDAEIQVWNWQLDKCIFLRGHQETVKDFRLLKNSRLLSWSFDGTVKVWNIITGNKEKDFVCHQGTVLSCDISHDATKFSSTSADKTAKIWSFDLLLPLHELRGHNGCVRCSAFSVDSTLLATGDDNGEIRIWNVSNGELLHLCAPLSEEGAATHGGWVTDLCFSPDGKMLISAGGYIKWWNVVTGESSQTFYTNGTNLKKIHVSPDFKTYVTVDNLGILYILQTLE
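Assay system: Apoptosome proteins | Medium: pH 7.5 Hepes buffer with CHAPS, BSA, DTT | Also added: Cytochrome c and DEVD-Rh110 substrate | Times: 30 min plus 50 min, RT | Detection: Rhodamine 110 fluorescence at Ex 480/Em 540 nm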
UBC13 inh = blocks human UBC13 polyubiquitin chain formation. P61088. TR-FRET. inhibition, % at 20 µM. 330,000 tested, 0.47% active. AID 485273; in the data active = inhibition above about 45%, passing the limit was not always enough
Mdm2 MdmX conf = human Mdm2/MdmX binding inhibition, confirmed; luminescent assay; 10,000 tested, 55% active; shares compounds with Mdm2 MdmX PPI; inhibition, % at 8 µM; in the data active = inhibition above about 40%
FLuc counter = counter-screen for Mdm2/MdmX inhibitors: full-length luciferase; shares compounds with Mdm2 MdmX PPI; SaOS-2 full-length luciferase counterscreen, luminescence; inhibition, % at 8 µM; 6,200 tested, 77% active;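 active = mean inhibition at 8 µM reaching about 37%, which flags the compound as non-specific, limit read from the data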;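 also: p53-null SaOS-2 cells with luciferase driven by a doxycycline-inducible promoter; compound on cells about two nights before reading with doxycycline added after day one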
Each line names hits and unclear results; the compound was inactive in the other large screens (follow-up assays come after a bar, where shown). Hits are enriched below; roughly 4.1% of the tested compounds scored in any of these assays.

O=C(Nc1cc([N+](=O)[O-])ccc1Cl)c1ccc2c(c1)OCO2	Mdm2 MdmX PPI 74.4 | Mdm2 MdmX conf inactive
C=C[C@]1(C)C[C@H]1[C@H](NP(=O)(c1ccccc1)c1ccccc1)c1ccccc1	none
CCOC(=O)c1cc(NC(=O)c2ccccc2)c(=O)n2c1oc1ccccc12	Mdm2 MdmX PPI 56 | Mdm2 MdmX conf inactive
CCCCSc1cc(C)nc(N)n1	none
CN(C)CCN(C)Cc1ccccc1Sc1cccc2ccccc12	Mdm2 MdmX PPI 64 | Mdm2 MdmX conf 43 | FLuc counter 69
Cc1ccc(C(=O)/C=C/Nc2ccccn2)cc1	Mdm2 MdmX PPI 55 | Mdm2 MdmX conf inactive
Cc1ccc(SCCC(=O)N/N=C/c2ccccc2O)cc1	Mdm2 MdmX PPI 52.0 | Mdm2 MdmX conf 43.8 | FLuc counter 46.8
O=C1N/C(=N\N=C\c2cccnc2)SC1Cc1ccc(SC(F)F)cc1 (configuration not stated)	Mdm2 MdmX PPI 64.3 | Mdm2 MdmX conf 72.3 | FLuc counter 43.5
Cc1ccc(C(=O)N/C(=C/c2ccc(-c3ccc(Br)cc3)o2)C(=O)NC2CCS(=O)(=O)C2)cc1 (configuration not stated)	none
CCOCCCNC(=O)c1ccc(-n2c(=S)[nH]c3ccccc3c2=O)cc1	none
O=C(CNC(=O)c1cc(Cl)cc([N+](=O)[O-])c1)NC1CC1	none
CCOc1ccc(C(C)(C)C)cc1S(=O)(=O)Nc1ccncc1	none
O=C(Nc1nc(-c2cccs2)cs1)c1ccc(S(=O)(=O)N2CCCCC2)cc1	none
CCOc1ccc(C(=O)O/N=C(\N)c2ccccn2)cc1	Mdm2 MdmX PPI 95.0 | Mdm2 MdmX conf 86.2 | FLuc counter inactive
CC(C)C[C@]1(c2ccccc2)ON(c2ccccc2C(F)(F)F)C1=O	none
C/C(=N\NC(=O)COc1cccc(C)c1)c1ccc2ccccc2c1O	Mdm2 MdmX PPI 52 | Mdm2 MdmX conf 61 | FLuc counter inactive
COc1ccc(NC(=O)C(=O)NCC2CCCN2S(=O)(=O)c2cc(C)ccc2C)cc1 (configuration not stated)	Mdm2 MdmX PPI 60 | Mdm2 MdmX conf 74 | FLuc counter 48
CCc1cc(=O)oc2cc3occ(-c4ccc(OC)c(F)c4)c3cc12	Mdm2 MdmX PPI 64.0 | Mdm2 MdmX conf 73.7 | FLuc counter 61.9
COc1cccc(OC)c1C(=O)Nc1sc2c(c1C(N)=O)CCN(Cc1ccccc1)C2	none
CC(C)(C)OC(=O)[C@H](Cc1ccccc1)NC(=O)c1[nH]cnc1C(=O)Nc1cccc(Cl)c1	Mdm2 MdmX PPI 70.1 | Mdm2 MdmX conf inactive
COc1cc(/C=C/C(=O)c2ccc(O)cc2)ccc1OCC#N	Mdm2 MdmX PPI 87.1 | Mdm2 MdmX conf 78.0 | FLuc counter inactive
COc1cccc2[nH]c3ccccc3c(=O)c12	none
N#Cc1nc(NCC(F)F)nc(Nc2cc(F)cc(F)c2)n1	Mdm2 MdmX PPI 64 | Mdm2 MdmX conf 58 | FLuc counter inactive
CC(C)(C)n1nnnc1C(c1ccccn1)N(Cc1ccccc1)Cc1ccc(Cl)cc1 (configuration not stated)	Mdm2 MdmX PPI 60 | Mdm2 MdmX conf inactive
COCCNC(=O)CSc1nnc(NC(=O)C2CC(=O)N(c3ccccc3OC)C2)s1 (configuration not stated)	none
O=C(CCl)N(CCCNC(=O)C(F)(F)F)c1ccc([N+](=O)[O-])cc1	Mdm2 MdmX PPI 93.0 | Mdm2 MdmX conf 71.8 | FLuc counter 38.2
CCOC(=O)C1CCN(C(=O)C(CC)c2ccccc2)CC1 (configuration not stated)	none
CCCN1CCc2c(sc(NC(=O)c3ccc(S(=O)(=O)N4CCN(C(=O)OCC)CC4)cc3)c2C(N)=O)C1	none
COC(=O)c1ccccc1NC(=O)C1CCN(C(=O)c2ccc(OC)cc2)CC1	none
COc1cccc(-c2nc(NCc3ccccc3)c3ccccc3n2)c1O	Mdm2 MdmX PPI 56 | Mdm2 MdmX conf inactive
COc1ccc(NC(=O)Cn2cnc3c(oc4nc5c(cc43)COC(C)(C)C5)c2=O)cc1	none
COCCCn1c(=O)c2sccc2n(Cc2cc(C(=O)OC)ccc2OC)c1=O	none
O=C(NC1CCCCC1)C(c1ccc(F)cc1)N(Cc1ccccc1)C(=O)CN1C(=O)c2ccccc2S1(=O)=O (configuration not stated)	Mdm2 MdmX PPI 61 | Mdm2 MdmX conf 66 | FLuc counter 94
Cc1ccc(Cl)cc1N1CCN(Cc2nc3c(c(=O)[nH]c(=O)n3C)n2Cc2ccccc2F)CC1	Mdm2 MdmX PPI 51 | Mdm2 MdmX conf inactive | FLuc counter 77
CCN(CC)C(=O)C1CCCN(Cc2ccc3ccccc3c2)C1 (configuration not stated)	none
O=C1CC(=O)N2N=C(c3ccc([N+](=O)[O-])cc3)SC2=N1	none
O=C(O)CCn1cc(/C=C2\NC(=S)N(c3ccccc3)C2=O)c(-c2ccc(Br)cc2)n1	none
O=C(CN1CCC(n2cnc3cc(F)ccc32)CC1)Nc1ccccc1Br	none
CCOc1cc(/C=N\NC(=O)Cc2ccccc2)ccc1OCC(=O)Nc1ccc(C)c(C)c1	Mdm2 MdmX PPI 94.1 | Mdm2 MdmX conf 75.2 | FLuc counter 75.9
Cc1cc(/C=C2/C(=O)NN(c3ccccc3)C2=O)c(C)n1-c1cccc(O)c1	Mdm2 MdmX PPI 73.0 | Mdm2 MdmX conf 71.9 | FLuc counter 122.0
COc1cc2cc(-c3ccc(O)cc3O)nc(C)c2cc1OC	Mdm2 MdmX PPI 83.5 | Mdm2 MdmX conf 53.3 | FLuc counter 52.9
CCCN1CCN(C(=S)Nc2ccc3nc(N4CCN(CC)CC4)cc(C)c3c2)CC1	Mdm2 MdmX PPI 50 | Mdm2 MdmX conf 43 | FLuc counter 46
COc1cc(CNC(=O)c2ccc3oc(C(C)C)nc3c2)cc(OC)c1	none
O=C(NCc1ccc(-c2nc3ccccc3s2)cc1)c1ccc(Br)o1	none
COc1ccc(C(=O)O/N=C(\N)c2ccc(OC)c(OC)c2)cc1	Mdm2 MdmX PPI 86 | Mdm2 MdmX conf inactive
CCCn1c2ccccc2c2nnc(SC(CC)C(=O)Nc3sc4c(c3C#N)CCCC4)nc21 (configuration not stated)	Mdm2 MdmX PPI 54 | Mdm2 MdmX conf inactive

Screening results: PubChem, Sanford-Burnham Center for Chemical Genomics
